Compound activity from PubChem.
The full list was thinned out, with hits kept by preference.
T cruzi inh: blocks replication of Trypanosoma cruzi | hit rate 1.4% among 300,000 | AID 1885 | T. cruzi beta-gal in NIH3T3, luminescence, 90 h | inhibition, % (concentration not given with the values);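 active means mean inhibition across valid replicates above about 55%, limit read from the data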;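 further: signal also drops with host cell toxicity which is not excluded here; 0% = plate median of DMSO wells and 100% = zero luminescence signal; higher percent means less beta-gal luminescence so fewer parasites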
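Test system: β-gal T. cruzi (Tulahuen C4) inside NIH/3T3 cells / Quantity: 5,000 cells/well / Measured by: luminescence from GalScreen with 0.05% NP40, read after 60 min / Medium: DMEM plus 2% FBS / Measure: parasite load inhibition, % / Reagent: Tulahuen C4 trypomastigotes, 5000/well / Schedule: co-culture of at least 90 h after 3 h attachment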
Hsp70 act: Hsp70 transcriptional activation, primary screen | HeLa Hsp70 promoter luciferase reporter, luminescence; scaled: vehicle 0, proteasome-inhibitor control 100% | activation, % at 10 µM | hit rate 0.04% among 200,000 | AID 1203;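 active means activation above the mean across all tested compounds plus 3 SD, cutoff set per campaign, cut at about 5.5% in these data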;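 further: 100% = MG132 at 30 µM as the positive control and 0% = DMSO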
HSF1 inh: HSF1 inhibition; hit rate 0.77% among 300,000; activity change, negative = inhibition, % at 7.5 µM (by protocol); NIH3T3-HGL HSE-luciferase, MG132-induced, luminescence 8 h; hits give low values; AID 2098;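 active means more than half of replicate wells show activity change below -50%, luminescence cut by over half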;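 further: luciferase reports HSF-1 transcriptional activity via heat shock element; 0% = median of DMSO wells and -100% = zero luminescence signal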
L major viab: reduces viability of Leishmania major promastigotes | resazurin fluorescence viability | inhibition, % at 10 µM | hit rate 9% among 200,000; in the data active means inhibition above about 50%;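 further: promastigotes grown with compound for 44 hours at 28 °C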
HSF1 activator: increases HSF-1 driven luciferase reporter signal; NIH3T3-HGL HSF-1 luciferase reporter, MG132, 8 h; 100% = twice DMSO control signal; activation, % at 9 µM; hit rate 1.7% among 300,000;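 active means mean replicate activation of at least 50% with a set share of replicates each reaching 50%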;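 further: 0% = median of the neutral control wells and 100% = twice that signal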
Numbers without * were called inactive.

CC(O)CNCCCOc1cccc(Oc2ccccc2)c1 (centres undefined) was read as T cruzi inh -2, Hsp70 act 0, HSF1 inh -2, L major viab 99* and HSF1 activator -3.
Screening COc1cccc(/C=N/N2CCN(c3ccccc3OC)CC2)c1 returned T cruzi inh -11, Hsp70 act 0, HSF1 inh 3, L major viab -4 and HSF1 activator 1.
`O=[N+]([O-])c1ccc(CN2CCN(c3ccc(Cl)cc3)CC2)o1` gave T cruzi inh 59*, HSF1 inh -3 and HSF1 activator 2.
`Cc1ccc(S(=O)(=O)n2c(=O)oc3ccccc32)cc1` gave T cruzi inh -18, Hsp70 act 0, HSF1 inh 61, L major viab 0 and HSF1 activator 80*.
CSc1ccccc1NC(=O)COc1ccccc1Cl was read as T cruzi inh -2, Hsp70 act 0, HSF1 inh 11, L major viab -2 and HSF1 activator 0.
For COC(=O)c1c(N)sc(C(=O)NCCc2ccccc2)c1C the results were T cruzi inh 6, HSF1 inh -36 and HSF1 activator -40.
`CCN1CCN(CCCNc2ncnc3nc[nH]c23)CC1` gave T cruzi inh -2, Hsp70 act 0, HSF1 inh -87*, L major viab -7 and HSF1 activator -89.
Screening CCOC(=O)c1c(C)n(C)c2ccc(OCC(O)Cn3c(C)nc4ccccc43)cc12 (centres undefined) returned T cruzi inh 37, Hsp70 act 0, HSF1 inh 20, L major viab 10 and HSF1 activator -3.
O=C(Cc1ccc(-n2c(=O)[nH]c3ccsc3c2=O)cc1)N1CCN(c2ccc(Cl)cc2)CC1 was read as T cruzi inh 1, Hsp70 act 0, HSF1 inh -5, L major viab 70* and HSF1 activator -6.
`O=C1c2cccnc2C(=O)N1Cc1ccc(F)cc1S(=O)(=O)NCc1ccco1` gave T cruzi inh -16, HSF1 inh -5 and HSF1 activator -4.
For Cc1ccc(OCCCN2CCOCC2)c([N+](=O)[O-])c1 the results were T cruzi inh -23, Hsp70 act 0, HSF1 inh -8, L major viab 89* and HSF1 activator 25.
For Cc1oc(-c2ccccc2F)nc1CSCC(=O)NC1CCC(C)CC1 (centres undefined) the results were T cruzi inh 14, HSF1 inh 19 and HSF1 activator 13.
For COc1ccccc1CNC(=O)Cc1c[nH]c2ccccc12 the results were T cruzi inh 5, HSF1 inh -2 and HSF1 activator 7.
Screening C=CCN(c1ccccc1)S(=O)(=O)c1cccc(C(=O)NC2CCN(Cc3ccccc3)CC2)c1 returned T cruzi inh 61*, HSF1 inh -2 and HSF1 activator -14.
Screening Cc1nccc(-c2cc(-c3ccc(Cl)cc3Cl)no2)n1 returned T cruzi inh 8, HSF1 inh 5 and HSF1 activator 21.
`NC(=S)Nc1cccc2[nH]ccc12` gave T cruzi inh 64*, Hsp70 act 0, HSF1 inh 0, L major viab 0 and HSF1 activator 7.
Cc1cccc(C)c1-n1nnnc1C(C)(C)N1CCN(N=O)CC1 was read as T cruzi inh 9, HSF1 inh 7 and HSF1 activator -15.
Screening Cc1ccc([N+](=O)[O-])c(OCCN2CCc3ccccc3C2)c1 returned T cruzi inh 18, HSF1 inh 1 and HSF1 activator 9.
Screening CN(C)C(=O)C1CCC(=O)N1Cc1cccs1 (centres undefined) returned Hsp70 act 0 and L major viab 3.
For COc1cccc(OCCCCCCN2CCOCC2)c1 the results were T cruzi inh 7, Hsp70 act 0, HSF1 inh -3, L major viab 100* and HSF1 activator 3.
Screening CC1Cc2ccccc2N1C(=O)CSc1nnc2n1C(C)(C)Cc1ccccc1-2 (centres undefined) returned T cruzi inh 8, Hsp70 act 0, HSF1 inh 5, L major viab 52* and HSF1 activator 9.
